Test results: publication PMC13618202 (ACS chemical biology, 2026)

What was measured:
[1] = tested on: UBA5; conditions: read-out: IC50 (UBA5); cited from earlier work
[2] = target: T1, UBA5 (Homo sapiens, UniProt Q9GZZ9); assay: Fluorescence polarization; type: biochemical; conditions: titration
T1 sequence (Q9GZZ9 37-346): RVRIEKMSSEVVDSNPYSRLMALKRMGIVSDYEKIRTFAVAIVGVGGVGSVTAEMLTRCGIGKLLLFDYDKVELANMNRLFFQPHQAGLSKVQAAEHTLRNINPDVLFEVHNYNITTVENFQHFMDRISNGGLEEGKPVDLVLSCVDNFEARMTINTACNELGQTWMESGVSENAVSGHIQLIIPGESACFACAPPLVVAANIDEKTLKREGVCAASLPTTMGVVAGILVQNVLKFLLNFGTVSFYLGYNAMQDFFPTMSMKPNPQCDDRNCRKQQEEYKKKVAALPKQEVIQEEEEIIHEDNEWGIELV
How it was run: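 UBA5 (1 μM) preincubated 1 h with test compound (0–25 μM), then UFM1 (2.5 μM) and ATP (20 μM) added for 30 min at RT. Transcreener detection reagent (anti-AMP antibody, Alexa Fluor 633 AMP tracer) added for 1.5 h. AMP read as fluorescence polarization. IC50 by curve fitting, triplicate.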

[3] = target: T1, UBA5; assay: AMP-Glo UBA5 UFMylation assay; type: biochemical; conditions: read-out: IC50-UBA5-Glo; UBA5 0.8 μM; UFM1 5 μM; ATP 5 μM
[4] = tested on: coupling enzymes in the AMP-Glo kit; assay: UBA5-free AMP-Glo coupling enzyme assay; type: biochemical; conditions: 3 mM, no UBA5, ATP 5 μM with or without AMP 5 μM
How it was run: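 Without UBA5: test compound (0–100 μM) incubated 30 min with AMP-Glo kit components and UFM1 (5 μM), then AMP added to a final 5 μM as direct substrate. Luminescence endpoint read at 37 °C with 2 min integration. Normalized to DMSO wells with AMP (100%) and without AMP (0%). Triplicate.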

[5] = target: T1, UBA5; assay: Gel-based UBA5-UFM1 charging assay; type: biochemical; conditions: UBA5 12 μM; UFM1 25 μM; ATP 2 mM; 2 h
How it was run: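 UBA5 (12 μM) incubated 1 h with test compound (0–100 μM) in 50 mM Bis-Tris pH 6.5, 100 mM NaCl, 10 mM MgCl2. UFM1 (25 μM) and ATP (2 mM) then added for 2 h at 30 °C; zero time points taken before ATP addition. Gel read-out of UBA5–UFM1 thioester, duplicate.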

[6] = tested on: global cellular ubiquitination in HEK293T cells; assay: Global cellular ubiquitination; type: cell-based, Human; conditions: compounds 60 μM, TAK-243 125 or 250 nM, 5 h

| Compound | IC50 [1] [µM] | inhibition of UBA5 reaction in FP assay [2] | IC50 [3] [µM] | interference with the AMP-Glo detection system [4] | UBA5-UFM1 thioester formation (UFM1 activation) [5] | global cellular ubiquitination [6] |
| --- | --- | --- | --- | --- | --- | --- |
| Nc1ncnc2c1ncn2[C@@H]1O[C@H](COS(N)(=O)=O)[C@@H](O)[C@H]1O [adenosine 5’-sulfamate (ADS), adenosine 5’-sulfamate] | 13 |  |  |  |  |  |
| COc1ccc(CNC(=O)CCl)cc1OC [DKM 2-93] | 430 | dose-dependently inhibited the reaction | 547 | does not significantly interfere | significantly reduced UFM1 activation |  |
| NS(=O)(=O)OC[C@H]1C[C@@H](Nc2ccnc3cc(-c4cccc(SC(F)(F)F)c4)nn23)[C@H](O)[C@@H]1O [TAK-243] |  |  |  |  |  | markedly reduced global cellular ubiquitination |
